Experimental data: ChEMBL document CHEMBL3124809, “Back pocket flexibility provides group II p21-activated kinase (PAK) selectivity for type I 1/2 kinase inhibitors” (J Med Chem, 2014)

Experiments:
[1] = biological target: Serine/threonine-protein kinase PAK 1 (Homo sapiens, UniProt Q13153); test: Binding affinity to N-terminal GST-His-tagged recombinant human PAK1 kinase domain expressed in Escherichia coli BL21 using KKRNRRLSVA as sustrate preincubated for 10 mins followed by ATP addition measured after 60 mins by FRET-based Z'Lyte assay
Sequence of Serine/threonine-protein kinase PAK 1 (Q13153 whole entry, the tested form may be a part): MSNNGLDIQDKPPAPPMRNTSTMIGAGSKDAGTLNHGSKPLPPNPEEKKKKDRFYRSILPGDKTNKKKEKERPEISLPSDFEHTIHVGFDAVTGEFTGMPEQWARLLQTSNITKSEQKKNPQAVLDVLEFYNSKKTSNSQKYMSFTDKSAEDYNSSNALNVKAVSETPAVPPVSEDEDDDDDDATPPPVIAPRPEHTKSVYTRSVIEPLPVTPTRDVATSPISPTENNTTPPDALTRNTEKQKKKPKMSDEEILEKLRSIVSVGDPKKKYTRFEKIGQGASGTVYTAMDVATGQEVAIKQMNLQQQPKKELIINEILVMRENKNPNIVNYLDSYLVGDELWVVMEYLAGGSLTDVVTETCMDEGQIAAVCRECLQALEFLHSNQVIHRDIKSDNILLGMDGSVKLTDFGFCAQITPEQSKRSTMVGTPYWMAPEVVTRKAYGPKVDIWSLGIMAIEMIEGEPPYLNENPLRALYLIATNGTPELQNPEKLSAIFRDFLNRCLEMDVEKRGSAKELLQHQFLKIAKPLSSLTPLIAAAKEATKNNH

[2] = biological target: Serine/threonine-protein kinase PAK 4 (Homo sapiens, UniProt O96013); test: Binding affinity to N-terminal GST-tagged recombinant human PAK4 kinase domain expressed in Escherichia coli using KKRNRRLSVA as substrate preincubated for 10 mins followed by ATP addition measured after 60 mins by FRET-based Z'Lyte assay
Sequence of Serine/threonine-protein kinase PAK 4 (O96013 whole entry, the tested form may be a part): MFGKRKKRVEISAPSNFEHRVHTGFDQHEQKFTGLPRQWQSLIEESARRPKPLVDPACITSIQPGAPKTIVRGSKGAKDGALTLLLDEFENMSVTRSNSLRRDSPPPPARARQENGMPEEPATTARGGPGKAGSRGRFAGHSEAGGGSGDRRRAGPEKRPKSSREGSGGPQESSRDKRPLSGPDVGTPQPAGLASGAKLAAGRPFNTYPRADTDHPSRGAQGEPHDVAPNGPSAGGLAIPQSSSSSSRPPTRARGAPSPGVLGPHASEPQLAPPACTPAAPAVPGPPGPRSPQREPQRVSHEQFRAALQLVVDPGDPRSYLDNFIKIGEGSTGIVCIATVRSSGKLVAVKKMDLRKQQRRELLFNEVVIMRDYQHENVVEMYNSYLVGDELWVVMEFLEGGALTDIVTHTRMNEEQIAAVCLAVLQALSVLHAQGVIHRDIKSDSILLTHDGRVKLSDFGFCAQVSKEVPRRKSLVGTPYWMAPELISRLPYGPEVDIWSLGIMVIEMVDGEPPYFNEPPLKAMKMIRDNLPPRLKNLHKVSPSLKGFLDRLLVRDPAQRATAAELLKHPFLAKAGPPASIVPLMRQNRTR

[3] = Cytotoxicity against human MDA-MB-436 cells assessed as reduction in cell viability after 24 to 48 hrs by Celltiter-glo luminescence assay; format: functional, cell-based
Method in brief: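 Cells sparsely plated in 96-well plates and allowed to adhere, then given DMSO or compound (0.1, 1, 10, 50 μM) for 24 and 48 h. Metabolically active cells quantified by CellTiter-Glo luminescence. MDA-MB-436 grown in DMEM/10% FBS; MCF10A PIK3CA (one endogenous H1047R allele) in DMEM/F12 with 5% horse serum, insulin, hydrocortisone.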

Row | Ki [1] [nM] | Ki [2] [nM] | SMILES | IC50 [3] [nM]
1 | > 4500 | > 2900 | Cc1nc2ccc(C#CC(C)(O)c3ncccn3)cc2n1-c1ncnc(N)n1 (racemic) | –
2 | > 4500 | 60 | CCNc1nc2ccc(C#CC(C)(C)O)cc2n1-c1ncnc(N)n1 | –
3 | > 4500 | > 2900 | Cc1nc2ccc(C#CC(C)(O)CO)cc2n1-c1ncnc(N)n1 (racemic) | –
4 | > 4500 | > 2900 | Cc1nc2ccc(C#CC3(O)CCCOC3)cc2n1-c1ncnc(N)n1 (racemic) | –
5 | > 4500 | > 2900 | Cc1nc2ccc(C#CC3(O)COC3)cc2n1-c1ncnc(N)n1 | –
6 | – | – | Cc1nc(Nc2n[nH]c3c2CN(C(=O)N[C@H](CN(C)C)c2ccccc2)C3(C)C)c2sccc2n1 [PF-03758309] | 0.79
7 | > 4500 | 32 | Cc1cc([C@](C)(O)C#Cc2ccc3nc(C)n(-c4ncnc(N)n4)c3c2)no1 | –
8 | > 4500 | > 2900 | Cc1nc2ccc(C#CC(C)(C)CO)cc2n1-c1ncnc(N)n1 | –

Row | SMILES | Ki [1] [nM] | Ki [2] [nM] | IC50 [3] [nM]
9 | CC(C)(O)C#Cc1ccc2cnn(-c3ccnc(N)n3)c2c1 | > 4500 | 120 | –
